pKi: −log10 of the molar value. Peptide text beside a SMILES is read from it. * marks the point of attachment. Boc = CC(C)(C)OC(=O)*

Data on seven compounds can be found in BindingDB's records for doi:10.1021/jm00370a001 (1984).

The nature of assay [1]: Compound was evaluated for the inhibition of Leucine aminopeptidase and the inhibition constant was determined after preincubating the enzyme and inhibitor.
Assay [2] has as its target Cytosol aminopeptidase (Homo sapiens, UniProt P28838). The assay can be described thus: Compound was evaluated for the inhibition of Leucine aminopeptidase and the inhibition constant was determined after preincubating the enzyme and inhibitor. In outline: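 For initial rates, enzyme was added to substrate plus inhibitor to start the reaction. For steady-state rates, enzyme was preincubated 15-20 min with inhibitor, then substrate was added. Double-reciprocal (Lineweaver-Burk) analysis was used.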

Assay [3] addresses Cytosol aminopeptidase (Sus scrofa) (UniProt P28839). The assay is described as follows: Compound was evaluated for the inhibition of Leucine aminopeptidase from porcine kidney and the inhibition constant was determined after preincubating the enzyme and inhibitor.
Assay [4] shares this target. The assay can be described thus: Compound was evaluated for the inhibition of Leucine aminopeptidase and the inhibition constant was determined after preincubating the enzyme and inhibitor.
For assay [5] the target is unchanged. Described as above. This is another data set of the same source.

Sequence of Cytosol aminopeptidase (Sus scrofa) (P28839 whole entry, looked up): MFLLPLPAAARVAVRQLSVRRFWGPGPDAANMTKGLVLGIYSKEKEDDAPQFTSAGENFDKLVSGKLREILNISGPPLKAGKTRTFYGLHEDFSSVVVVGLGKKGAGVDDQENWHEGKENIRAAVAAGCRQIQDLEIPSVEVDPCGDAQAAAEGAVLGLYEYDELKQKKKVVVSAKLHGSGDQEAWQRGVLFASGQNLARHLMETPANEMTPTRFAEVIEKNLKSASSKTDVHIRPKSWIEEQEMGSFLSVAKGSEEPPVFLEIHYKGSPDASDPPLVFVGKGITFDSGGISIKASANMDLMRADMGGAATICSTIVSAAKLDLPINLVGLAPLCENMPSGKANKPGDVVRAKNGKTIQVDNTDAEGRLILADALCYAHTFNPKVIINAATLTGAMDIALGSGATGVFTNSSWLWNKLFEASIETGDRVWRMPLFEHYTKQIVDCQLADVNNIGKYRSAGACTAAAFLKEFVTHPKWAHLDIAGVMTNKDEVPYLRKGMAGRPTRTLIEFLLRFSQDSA
Sequence of Cytosol aminopeptidase (P28838 whole entry): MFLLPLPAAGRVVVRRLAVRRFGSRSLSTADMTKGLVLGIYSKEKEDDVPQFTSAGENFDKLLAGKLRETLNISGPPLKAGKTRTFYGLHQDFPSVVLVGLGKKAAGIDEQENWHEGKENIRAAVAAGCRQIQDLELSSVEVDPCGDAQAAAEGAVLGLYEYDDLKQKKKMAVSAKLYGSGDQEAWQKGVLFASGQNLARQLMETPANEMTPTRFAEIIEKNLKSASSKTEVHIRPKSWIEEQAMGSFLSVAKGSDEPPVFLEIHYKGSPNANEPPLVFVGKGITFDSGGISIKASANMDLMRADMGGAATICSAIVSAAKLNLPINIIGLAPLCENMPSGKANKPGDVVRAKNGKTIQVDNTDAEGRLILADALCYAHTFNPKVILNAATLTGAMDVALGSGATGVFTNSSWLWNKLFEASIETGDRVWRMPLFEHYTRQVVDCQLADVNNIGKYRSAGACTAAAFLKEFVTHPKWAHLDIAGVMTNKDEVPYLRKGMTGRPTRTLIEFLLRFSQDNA

`CC(C)C[C@H](NC(=O)[C@@H](O)[C@H](N)CC(C)C)C(=O)O` [2-(3-Amino-2-hydroxy-5-methyl-hexanoylamino)-4-methyl-pentanoic acid]: in assay [1], the pKi (commonly the Ki on a negative log10 scale, so that one unit is a factor of ten) was 6.92.

Consider `CC(C)CC(NC(=O)[C@H](C)[C@@H](N)Cc1ccccc1)C(=O)O` (some centres not stated) [2-(3-Amino-2-methyl-4-phenyl-butyrylamino)-4-methyl-pentanoic acid], for which the pKi in assay [2] was 5.42.

In turn, `CC(C)[C@H](NC(=O)OC(C)(C)C)C(=O)N[C@H](C(=O)N[C@@H](CC(=O)O)C(=O)O)C(C)C` [2-[2-(2-tert-Butoxycarbonylamino-3-methyl-butyrylamino)-3-methyl-butyrylamino]-succinic acid] (Boc-Val-Val-Asp-OH) had a pKi in assay [3] of 2.85.

Take `CC(C)CC(N)C(O)C(=O)NC(C(=O)NC(CC(=O)O)C(=O)O)C(C)C` (configuration not stated) [2-[2-(3-Amino-2-hydroxy-5-methyl-hexanoylamino)-3-methyl-butyrylamino]-succinic acid]: in assay [1], the pKi is 5.91.

`CC(C)C[C@@H](N)CC(=O)N[C@H](C(=O)N[C@H](C(=O)N[C@@H](CC(=O)O)C(=O)O)C(C)C)C(C)C` [2-{2-[2-(3-Amino-5-methyl-hexanoylamino)-3-methyl-butyrylamino]-3-methyl-butyrylamino}-succinic acid] showed a pKi in assay [4] of 3.17.

As to `CC(C)CCNC(=O)[C@@H](NC(=O)[C@@H](NC(=O)[C@H](O)[C@@H](N)CC(C)C)C(C)C)C(C)C` [3-Amino-2-hydroxy-5-methyl-hexanoic acid {2-methyl-1-[2-methyl-1-(3-methyl-butylcarbamoyl)-propylcarbamoyl]-propyl}-amide], the pKi in assay [5] was 6.05.

In assay [3], `CC(C)CCNC(=O)[C@H](O)[C@@H](N)Cc1ccccc1` [3-Amino-2-hydroxy-N-(3-methyl-butyl)-4-phenyl-butyramide] had a pKi of 6.30.
